Screening results as filed in PubChem.
This is a sample that favours compounds with a hit; in the whole collection about 1.3% have one here.
TCR-CD3 inh: inhibitors of human TCR-CD3 interaction, primary screen, biochemical, fluorescence, TAMRA-labeled TCR probe | inhibition, % at 9.4 µM | 360,000 tested, 0.37% active; in the data active means inhibition above about 19%;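 further: recombinant mutant TCR 2C K166C tagged with TAMRA read by polarization; 0% = receptor in buffer alone and 100% = receptor with positive control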
DDE Tn6 FP inh: inhibitors of Tn6 peptide binding to fibrin DD(E), primary screen, biochemical, fluorescence polarization, human fibrin, Tn6 probe; inhibition, % at 8.3 µM; Fibrin DD(E) TRITC-Tn6 fluorescence polarization displacement; Fibrinogen beta chain (Homo sapiens), P02675; 370,000 tested, 0.21% active;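 active means inhibition above a per-campaign cutoff: mean of compounds within control limits plus 3 SD, cut at about 15% in these data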;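 further: 0% = median of all compound wells on the plate and 100% = blocking peptide control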
ABHD4 inh: ABHD4 inhibitors, primary screen, biochemical, fluorescence polarization, mouse; purified mABHD4, FP-Rh probe fluorescence polarization; (Lyso)-N-acylphosphatidylethanolamine lipase (Mus musculus), Q8VD66; AID 720543, 2013; 370,000 tested, 0.54% active; inhibition, % at 8.92 µM;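 active means inhibition exceeding the mean over every tested compound plus 3 SD, cut at about 30% in these data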;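 further: 0% = plate median of compound wells and 100% = S159A mutant with DMSO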
Target sequence (Q8VD66 whole entry, looked up): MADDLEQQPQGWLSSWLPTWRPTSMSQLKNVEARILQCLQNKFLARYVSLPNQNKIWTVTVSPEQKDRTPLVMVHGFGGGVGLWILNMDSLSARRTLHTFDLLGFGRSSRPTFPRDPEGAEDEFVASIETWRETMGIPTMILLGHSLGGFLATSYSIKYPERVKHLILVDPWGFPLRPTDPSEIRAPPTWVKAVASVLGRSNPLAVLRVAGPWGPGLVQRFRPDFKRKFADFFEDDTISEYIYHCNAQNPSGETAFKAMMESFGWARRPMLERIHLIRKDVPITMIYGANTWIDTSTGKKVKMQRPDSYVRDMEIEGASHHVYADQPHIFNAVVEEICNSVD
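Doses – 8.92 µM, single dose · Material – wild-type mouse ABHD4 protein · Replication – single well per compound (singlicate) · Measure – percent inhibition of probe binding, normalized to plate controls · Schedule – 45 min compound pre-incubation plus 60 min probe step, 25 °C · Detection – fluorescence polarization with parallel and perpendicular emission, 525/598 nm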
DDE Tn7 FP inh: inhibitors of Tn7 peptide binding to fibrin DD(E), primary screen, biochemical, fluorescence polarization, human fibrin, Tn7 probe. FP displacement of FITC-Tn7 peptide from fibrin DD(E); 0% = median of compound wells per plate. AID 720508, 2013. 370,000 tested, 0.13% active. inhibition, % at 8.3 µM;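 active means inhibition above the mean of compounds falling within the control limits plus 3 SD of them, cut at about 14% in these data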;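 further: 0% = plate median of compound wells and 100% = 10 µM Aha-Tn7 peptide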
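Also added: labelled Tn7 tracer, 0.1 µM; Assay system: human fibrin DD(E) protein; Amount: 2 µM fibrin DD(E); Schedule: 10 min compound pre-incubation, 3 h probe incubation at room temperature; Repeats: one replicate per compound; Read-out basis: percent inhibition; Measured by: fluorescence polarization of the labelled Tn7 tracer.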
HTRA1 inhibitor: HTRA1 serine protease inhibitors, primary screen, biochemical, fluorescence polarization, HTS; inhibition, % at 5.96 µM; 340,000 tested, 0.5% active; recombinant HTRA1, FP-rhodamine activity-based probe; AID 504803, 2011; in the data active means inhibition above about 36%;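 further: 0% = enzyme with DMSO and 100% = wells lacking enzyme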
mABHD4 conf: ABHD4 inhibitors, retest, confirmation, biochemical, fluorescence polarization, mouse. inhibition, % at 8.92 µM. purified mABHD4, FP-Rh probe fluorescence polarization. 1,800 tested, 55% active. shares compounds with ABHD4 inh;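 active means mean inhibition across replicates above the hit cutoff set in the primary screen, cut at about 30% in these data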;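 further: 0% = wild-type ABHD4 with DMSO and 100% = catalytically dead S159A mutant with DMSO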
An asterisk follows results filed as active; nt = not tested or not shown.

SMILES	TCR-CD3 inh	DDE Tn6 FP inh	ABHD4 inh	DDE Tn7 FP inh	HTRA1 inhibitor	mABHD4 conf
Oc1ccc(-c2cn3c(n2)SCC3)cc1	-3.1	-0.9	-4.4	7.0	2.6	nt
COc1ccc(/C=N/NC(=O)c2cc3c(OC)ccc(OC)c3[nH]2)cc1O	-3.4	-22.1	32.7*	1.6	16.6	46.9*
O=S(=O)([O-])CCC[N+]1(CC#Cc2ccccc2)CCCCC1	-7.3	2.3	0.3	3.0	-7.0	nt
COc1cc(NC(=O)COC(=O)CC(NC(C)=O)c2ccccc2)cc(OC)c1 (stereo unspecified)	-5.1	1.4	-0.1	0.5	4.8	nt
O=C(N1CCC(Cc2ccccc2)CC1)n1ncc(C(O)(c2ccccc2)c2ccccc2)n1	nt	1.8	76.6*	-2.4	nt	68.8*
O=C(O)c1cc(N/N=C/c2c[nH]c3ccccc23)ccc1Cl	-6.1	-6.2	32.0*	4.9	0.7	28.2
CCCCCNC(=O)C(c1ccncc1)n1c(=O)c(-c2ccco2)nc2ccccc21 (stereo unspecified)	-2.0	5.4	32.1*	-2.8	nt	12.2
Cn1c(=O)c2c(nc(SCCN3CCOCC3)n2Cc2cccc3ccccc23)n(C)c1=O	-6.0	-5.9	-2.4	-4.3	3.9	nt
O=C(O)CCCNC(=O)/C(=C\c1ccc(Cl)cc1)NC(=O)c1ccc(Br)cc1	0.0	-6.7	-2.9	-0.3	5.4	nt
Nc1ccc2cc3[nH]c4cc(N)ccc4c3nc2c1	10.0	-11.4	36.4*	-9.0	32.3	72.1*
CC1CCN(c2ccc(C(=O)O)cc2NS(=O)(=O)c2ccccc2[N+](=O)[O-])CC1	nt	5.2	43.9*	-0.1	nt	42.3*
CCN(Cc1ccccc1)c1ccc(/C=N/N=C(N)N)cc1	-0.4	1.0	46.4*	-6.4	23.2	61.9*
O=C(NC1CCN(CCc2c[nH]c3ccccc23)CC1)c1ccccc1	2.1	0.0	7.0	4.1	3.9	nt
Cc1ccc([N+](=O)[O-])c(NC(=O)COC(=O)C2CC3CCCC(C2)C3=O)c1C (stereo unspecified)	-0.9	-3.1	-2.1	1.7	3.5	nt
CCCCN(C)c1c(C)nc2ccc(C(=O)Nc3cc(-c4ccccc4)ccc3OC)cn12	7.9	2.0	39.9*	4.8	nt	56.4*
CC(CSc1nc2ccccc2s1)Cn1c(N2CCCC2)nc2c1c(=O)[nH]c(=O)n2C (stereo unspecified)	-1.3	-3.8	39.1*	-3.6	-12.2	42.1*
COc1cc(N)c2ncccc2c1SC	-3.9	6.0	16.9	2.3	10.3	nt
COc1cc(/C=N\NC(=O)c2ccc(-c3ccccc3)cc2)cc(OC)c1OC(C)=O	0.8	-9.4	2.4	-3.4	-19.3	nt
C=C(CC1([C@@H](NP(=O)(c2ccccc2)c2ccccc2)[C@H]2C[C@@H]2CCCC)CC1)c1ccccc1	-1.1	-7.4	-4.7	-6.1	-22.4	nt
